# Data published in ChEMBL document CHEMBL3758107, “Lead optimization of the VU0486321 series of mGlu(1) PAMs. Part 2: SAR of alternative 3-methyl heterocycles and progress towards an in vivo tool” (Bioorg Med Chem Lett, 2016).
# Assays:
# [1] = biological target: T1, Metabotropic glutamate receptor 1 (Homo sapiens, UniProt Q13255); assay: Positive allosteric modulation of human mGlu1 receptor at 10 uM by cell based calcium mobilization relative to glutamate; type: functional
# Method in brief: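 Calcium mobilization assay at mGlu1, tested at a single point of 10 μM; response given as % Glu Max.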
# Target sequence in this assay (Q13255 19-1194 limits assumed): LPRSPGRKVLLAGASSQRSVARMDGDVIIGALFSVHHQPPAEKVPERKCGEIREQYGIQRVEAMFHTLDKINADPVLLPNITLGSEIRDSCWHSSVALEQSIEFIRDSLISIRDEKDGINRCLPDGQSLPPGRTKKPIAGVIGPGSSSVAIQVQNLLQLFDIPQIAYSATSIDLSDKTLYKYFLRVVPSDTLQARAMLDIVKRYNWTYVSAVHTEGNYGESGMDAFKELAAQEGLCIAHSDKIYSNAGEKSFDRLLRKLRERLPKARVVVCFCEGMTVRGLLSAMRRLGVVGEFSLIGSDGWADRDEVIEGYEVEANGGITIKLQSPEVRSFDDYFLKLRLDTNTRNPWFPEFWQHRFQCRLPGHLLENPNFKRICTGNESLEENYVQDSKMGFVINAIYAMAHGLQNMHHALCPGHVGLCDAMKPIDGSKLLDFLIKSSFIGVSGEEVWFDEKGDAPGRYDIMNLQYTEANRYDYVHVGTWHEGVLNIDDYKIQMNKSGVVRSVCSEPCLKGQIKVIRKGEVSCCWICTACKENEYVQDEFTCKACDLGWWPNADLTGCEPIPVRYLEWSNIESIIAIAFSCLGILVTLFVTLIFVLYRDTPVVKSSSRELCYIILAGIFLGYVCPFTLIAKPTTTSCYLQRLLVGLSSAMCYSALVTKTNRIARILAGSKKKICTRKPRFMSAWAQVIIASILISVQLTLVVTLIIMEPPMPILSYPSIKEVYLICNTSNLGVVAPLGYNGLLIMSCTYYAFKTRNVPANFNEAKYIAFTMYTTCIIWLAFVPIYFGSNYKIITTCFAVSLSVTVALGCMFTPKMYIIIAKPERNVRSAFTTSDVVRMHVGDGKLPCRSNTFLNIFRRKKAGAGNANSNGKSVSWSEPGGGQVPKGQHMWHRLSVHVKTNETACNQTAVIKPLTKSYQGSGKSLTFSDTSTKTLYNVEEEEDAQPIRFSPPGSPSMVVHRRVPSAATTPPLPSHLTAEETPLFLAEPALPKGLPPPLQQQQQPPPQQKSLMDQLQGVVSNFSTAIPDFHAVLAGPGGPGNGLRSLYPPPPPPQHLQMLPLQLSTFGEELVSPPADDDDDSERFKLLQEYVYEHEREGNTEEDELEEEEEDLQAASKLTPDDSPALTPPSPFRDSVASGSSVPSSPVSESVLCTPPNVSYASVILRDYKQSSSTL
# [2] = species on record: Homo sapiens; assay: Selectivity ratio of EC50 for human mGlu4 receptor to EC50 for human mGlu1 receptor
# [3] = biological target: T1, Metabotropic glutamate receptor 1; assay: Positive allosteric modulation of human mGlu1 receptor by cell based calcium mobilization; type: functional
# Method in brief: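 Calcium mobilization assay at mGlu1; EC50 and % Glu Max taken as the average of three independent experiments, each run in triplicate.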
# Target sequence in this assay (Q13255 whole entry): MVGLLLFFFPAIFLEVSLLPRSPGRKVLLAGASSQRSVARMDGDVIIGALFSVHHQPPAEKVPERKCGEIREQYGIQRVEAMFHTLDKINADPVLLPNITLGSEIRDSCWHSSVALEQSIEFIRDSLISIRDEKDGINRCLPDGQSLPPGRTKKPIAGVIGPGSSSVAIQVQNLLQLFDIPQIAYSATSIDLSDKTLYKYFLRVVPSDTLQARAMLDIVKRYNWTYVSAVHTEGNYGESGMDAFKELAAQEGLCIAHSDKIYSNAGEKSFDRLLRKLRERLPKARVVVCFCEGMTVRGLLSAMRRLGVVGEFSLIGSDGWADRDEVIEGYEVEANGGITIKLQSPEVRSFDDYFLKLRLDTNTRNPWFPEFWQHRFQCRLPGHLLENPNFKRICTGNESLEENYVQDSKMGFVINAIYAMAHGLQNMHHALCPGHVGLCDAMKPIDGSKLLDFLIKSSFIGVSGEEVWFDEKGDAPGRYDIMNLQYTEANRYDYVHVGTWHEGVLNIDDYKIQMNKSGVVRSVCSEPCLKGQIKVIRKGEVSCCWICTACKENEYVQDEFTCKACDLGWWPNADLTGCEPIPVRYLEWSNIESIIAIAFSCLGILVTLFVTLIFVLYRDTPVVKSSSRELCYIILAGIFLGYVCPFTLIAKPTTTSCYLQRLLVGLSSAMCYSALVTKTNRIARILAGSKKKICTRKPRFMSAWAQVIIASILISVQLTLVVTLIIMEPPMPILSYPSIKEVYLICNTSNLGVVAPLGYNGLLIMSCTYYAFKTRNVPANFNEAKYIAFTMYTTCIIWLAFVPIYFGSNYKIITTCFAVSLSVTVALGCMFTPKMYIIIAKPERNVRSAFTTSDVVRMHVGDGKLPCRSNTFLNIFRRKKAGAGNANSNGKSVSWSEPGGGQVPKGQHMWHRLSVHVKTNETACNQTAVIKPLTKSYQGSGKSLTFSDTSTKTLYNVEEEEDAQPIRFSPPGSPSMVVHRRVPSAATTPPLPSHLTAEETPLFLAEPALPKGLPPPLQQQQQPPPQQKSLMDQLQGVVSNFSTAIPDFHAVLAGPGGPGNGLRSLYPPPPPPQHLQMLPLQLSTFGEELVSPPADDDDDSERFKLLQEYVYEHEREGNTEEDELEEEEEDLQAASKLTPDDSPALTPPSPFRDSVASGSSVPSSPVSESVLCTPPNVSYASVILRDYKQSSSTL
# [4] = biological target: T2, Metabotropic glutamate receptor 4 (Homo sapiens, UniProt Q14833); assay: Positive allosteric modulation of human mGlu4 receptor by cell based calcium mobilization; type: functional
# [5] = biological target: T2, Metabotropic glutamate receptor 4; assay: Positive allosteric modulation of human mGlu4 receptor assessed as glutamate-induced calcium mobilization at 10 uM by cell based assay relative to PHCCC; type: functional
# T2 sequence (Q14833 whole entry): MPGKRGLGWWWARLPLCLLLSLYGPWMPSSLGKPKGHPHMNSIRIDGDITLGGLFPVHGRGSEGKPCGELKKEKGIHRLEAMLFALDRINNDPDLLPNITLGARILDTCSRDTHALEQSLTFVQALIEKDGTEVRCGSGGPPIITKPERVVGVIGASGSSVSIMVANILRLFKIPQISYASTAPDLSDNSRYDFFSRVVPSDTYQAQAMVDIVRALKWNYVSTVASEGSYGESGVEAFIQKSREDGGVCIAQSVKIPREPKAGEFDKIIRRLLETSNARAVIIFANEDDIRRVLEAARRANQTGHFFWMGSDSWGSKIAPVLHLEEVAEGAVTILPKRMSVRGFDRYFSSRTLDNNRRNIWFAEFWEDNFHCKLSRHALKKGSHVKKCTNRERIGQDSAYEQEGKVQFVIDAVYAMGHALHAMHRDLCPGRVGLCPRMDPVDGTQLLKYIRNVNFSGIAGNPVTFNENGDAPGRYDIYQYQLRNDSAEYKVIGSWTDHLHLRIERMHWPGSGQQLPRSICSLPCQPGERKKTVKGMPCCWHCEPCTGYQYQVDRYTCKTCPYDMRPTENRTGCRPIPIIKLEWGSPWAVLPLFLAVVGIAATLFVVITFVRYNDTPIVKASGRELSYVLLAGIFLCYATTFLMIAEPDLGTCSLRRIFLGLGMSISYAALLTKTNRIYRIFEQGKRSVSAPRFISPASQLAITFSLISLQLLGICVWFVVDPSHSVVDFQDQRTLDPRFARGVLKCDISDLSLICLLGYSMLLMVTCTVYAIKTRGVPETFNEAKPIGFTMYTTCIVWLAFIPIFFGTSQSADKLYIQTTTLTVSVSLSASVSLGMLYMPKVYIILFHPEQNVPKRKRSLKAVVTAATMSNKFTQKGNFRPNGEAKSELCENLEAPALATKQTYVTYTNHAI
SMILES,%max [1] [%],Ratio EC50 [2],EC50 ([3]; read-out: EC50) [nM],EC50 ([3]; read-out: pEC50 (converted)) [nM],EC50 [4] [nM],%max [5] [%]
Cc1scnc1C(=O)Nc1ccc(N2C(=O)c3cccc(Cl)c3C2=O)cc1F,22,,,,,
Cc1ocnc1C(=O)Nc1ccc(N2C(=O)c3ccc(F)cc3C2=O)cc1F,16,,,,,
Cc1ocnc1C(=O)Nc1ccc(N2C(=O)c3cccc(F)c3C2=O)c(Cl)c1,98,1.7,241,1700,> 10000,
Cc1scnc1C(=O)Nc1ccc(N2C(=O)c3ccccc3C2=O)cc1F,45,,,,,
CN1CCC[C@H]1C(=O)Nc1ccc(N2C(=O)c3ccccc3C2=O)c(Cl)c1,,,> 10000,,,
Cc1ocnc1C(=O)Nc1ccc(N2C(=O)c3ccc(Cl)cc3C2=O)c(Cl)c1,104,7.4,54,,405,67
Cc1ncoc1C(=O)Nc1ccc(N2C(=O)c3ccccc3C2=O)c(Cl)c1,,,> 10000,,,
Cc1[nH]ccc1C(=O)Nc1ccc(N2C(=O)c3ccccc3C2=O)c(Cl)c1,,,> 10000,,,
Cn1ccnc1C(=O)Nc1ccc(N2C(=O)c3ccc(F)cc3C2=O)c(Cl)c1,87,1.5,673,,1070,63
Cc1cn[nH]c1C(=O)Nc1ccc(N2C(=O)c3cccnc3C2=O)c(Cl)c1,37,,> 10000,,> 10000,27
Cc1ocnc1C(=O)Nc1ccc(N2C(=O)c3ccc(F)cc3C2=O)c(Cl)c1,93,4.6,141,,642,36
Cc1cn[nH]c1C(=O)Nc1ccc(N2C(=O)c3ccccc3C2=O)c(Cl)c1,107,,1240,,,
Cc1cn[nH]c1C(=O)Nc1ccc(N2C(=O)c3ccc(Cl)cc3C2=O)c(Cl)c1,113,3.9,855,,3380,117
Cc1scnc1C(=O)Nc1ccc(N2C(=O)c3ccccc3C2=O)c(Cl)c1,96,,56,58.9,,
Cc1scnc1C(=O)Nc1ccc(N2C(=O)c3cccnc3C2=O)cc1F,42,,,,,
Cc1ccsc1C(=O)Nc1ccc(N2C(=O)c3ccccc3C2=O)c(Cl)c1,105,,1890,,,
Cc1cccc2c1C(=O)N(c1ccc(NC(=O)c3ncoc3C)c(F)c1)C2=O,20,,,,,
Cn1ccnc1C(=O)Nc1ccc(N2C(=O)c3cccnc3C2=O)c(Cl)c1,44,,> 10000,,> 10000,
Cn1ccnc1C(=O)Nc1ccc(N2C(=O)c3cccc(Cl)c3C2=O)c(Cl)c1,30,,> 10000,,> 10000,30

SMILES,%max [1] [%],Ratio EC50 [2],EC50 ([3]; read-out: EC50) [nM],EC50 ([3]; read-out: pEC50 (converted)) [nM],EC50 [4] [nM],%max [5] [%]
Cc1cccc2c1C(=O)N(c1ccc(NC(=O)c3nccn3C)cc1Cl)C2=O,30,,> 10000,,506,32
Cc1ccc2c(c1)C(=O)N(c1ccc(NC(=O)c3ncsc3C)c(F)c1)C2=O,36,,,,,
Cn1ccnc1C(=O)Nc1ccc(N2C(=O)c3ccccc3C2=O)c(Cl)c1,59,,374,355,,
Cc1cccc2c1C(=O)N(c1ccc(NC(=O)c3ncsc3C)cc1Cl)C2=O,104,6.1,232,,1410,75
Cc1ocnc1C(=O)Nc1ccc(N2C(=O)c3cccc(F)c3C2=O)cc1F,36,,,,,
Cc1cc[nH]c1C(=O)Nc1ccc(N2C(=O)c3ccccc3C2=O)c(Cl)c1,95,,3420,3470,,
Cn1ccnc1C(=O)Nc1ccc(N2C(=O)c3cccc(F)c3C2=O)c(Cl)c1,43,,> 10000,,1090,42
Cc1ocnc1C(=O)Nc1ccc(N2C(=O)c3cccnc3C2=O)c(Cl)c1,91,> 5.9,1700,,2530,45
Cc1sccc1C(=O)Nc1ccc(N2C(=O)c3ccccc3C2=O)c(Cl)c1,105,,1510,,,
Cc1ocnc1C(=O)Nc1ccc(N2C(=O)c3ccccc3C2=O)c(Cl)c1,100,,1470,,,
Cc1scnc1C(=O)Nc1ccc(N2C(=O)c3cccc(F)c3C2=O)c(Cl)c1,111,2.5,187,,474,52
Cc1ccc2c(c1)C(=O)N(c1ccc(NC(=O)c3ncoc3C)c(F)c1)C2=O,14,,,,,
Cc1scnc1C(=O)Nc1ccc(N2C(=O)c3ccc(Cl)cc3C2=O)c(Cl)c1,91,39.1,51,,1980,169
Cc1scnc1C(=O)Nc1ccc(N2C(=O)c3cccc(Cl)c3C2=O)c(Cl)c1,121,,1370,,> 10000,59
CN1CCC[C@@H]1C(=O)Nc1ccc(N2C(=O)c3ccccc3C2=O)c(Cl)c1,,,> 10000,,,
Cc1cn[nH]c1C(=O)Nc1ccc(N2C(=O)c3cccc(Cl)c3C2=O)c(Cl)c1,94,,> 10000,,> 10000,
Cc1cn[nH]c1C(=O)Nc1ccc(N2C(=O)c3cccc(F)c3C2=O)c(Cl)c1,83,,599,22.4,> 10000,
Cc1scnc1C(=O)Nc1ccc(N2C(=O)c3ccc(Cl)cc3C2=O)cc1F,40,,,,,
Cc1ccc2c(c1)C(=O)N(c1ccc(NC(=O)c3[nH]ncc3C)cc1Cl)C2=O,106,4.9,557,,2750,133

SMILES,%max [1] [%],Ratio EC50 [2],EC50 ([3]; read-out: EC50) [nM],EC50 ([3]; read-out: pEC50 (converted)) [nM],EC50 [4] [nM],%max [5] [%]
Cc1cccc2c1C(=O)N(c1ccc(NC(=O)c3ncoc3C)cc1Cl)C2=O,91,0.9,469,479,519,39
Cc1cccc2c1C(=O)N(c1ccc(NC(=O)c3ncsc3C)c(F)c1)C2=O,17,,,,,
Cc1cn[nH]c1C(=O)Nc1ccc(N2C(=O)c3ccc(F)cc3C2=O)c(Cl)c1,106,9.8,632,,6200,59
Cc1ccc2c(c1)C(=O)N(c1ccc(NC(=O)c3nccn3C)cc1Cl)C2=O,108,2.4,254,,602,124
Cc1ocnc1C(=O)Nc1ccc(N2C(=O)c3ccccc3C2=O)cc1F,18,,,,,
Cc1scnc1C(=O)Nc1ccc(N2C(=O)c3cccc(F)c3C2=O)cc1F,43,,,,,
Cn1cccc1C(=O)Nc1ccc(N2C(=O)c3ccccc3C2=O)c(Cl)c1,95,,5260,,,
Cc1ocnc1C(=O)Nc1ccc(N2C(=O)c3ccc(Cl)cc3C2=O)cc1F,25,,,,,
Cc1cn[nH]c1C(=O)Nc1ccc(N2C(=O)c3cccc(C)c3C2=O)c(Cl)c1,110,,4940,,> 10000,
Cc1ocnc1C(=O)Nc1ccc(N2C(=O)c3cccnc3C2=O)cc1F,9,,,,,
Cc1ncsc1C(=O)Nc1ccc(N2C(=O)c3ccccc3C2=O)c(Cl)c1,,,> 10000,,,
Cc1scnc1C(=O)Nc1ccc(N2C(=O)c3ccc(F)cc3C2=O)cc1F,45,,,,,
Cc1scnc1C(=O)Nc1ccc(N2C(=O)c3ccc(F)cc3C2=O)c(Cl)c1,98,4.9,63,,306,52
Cc1ocnc1C(=O)Nc1ccc(N2C(=O)c3cccc(Cl)c3C2=O)c(Cl)c1,112,0.7,1290,1320,983,24
Cc1ccc2c(c1)C(=O)N(c1ccc(NC(=O)c3ncsc3C)cc1Cl)C2=O,86,51.1,22,,1120,161
Cc1ocnc1C(=O)Nc1ccc(N2C(=O)c3cccc(Cl)c3C2=O)cc1F,27,,,,,
Cn1ccnc1C(=O)Nc1ccc(N2C(=O)c3ccc(Cl)cc3C2=O)c(Cl)c1,103,5.9,265,,1570,145
Cc1ccc2c(c1)C(=O)N(c1ccc(NC(=O)c3ncoc3C)cc1Cl)C2=O,98,4.8,41,,198,75
Cc1scnc1C(=O)Nc1ccc(N2C(=O)c3cccnc3C2=O)c(Cl)c1,98,,191,,> 10000,
